{"source": "ChEMBL document CHEMBL4261600", "about": "(Eur J Med Chem, 2018)", "key": {"[1]": {"molecular_target": "Casein kinase I isoform alpha-like (Homo sapiens) (UniProt Q8N752)", "sequence (Q8N752 whole entry, the tested form may be a part, canonical isoform)": "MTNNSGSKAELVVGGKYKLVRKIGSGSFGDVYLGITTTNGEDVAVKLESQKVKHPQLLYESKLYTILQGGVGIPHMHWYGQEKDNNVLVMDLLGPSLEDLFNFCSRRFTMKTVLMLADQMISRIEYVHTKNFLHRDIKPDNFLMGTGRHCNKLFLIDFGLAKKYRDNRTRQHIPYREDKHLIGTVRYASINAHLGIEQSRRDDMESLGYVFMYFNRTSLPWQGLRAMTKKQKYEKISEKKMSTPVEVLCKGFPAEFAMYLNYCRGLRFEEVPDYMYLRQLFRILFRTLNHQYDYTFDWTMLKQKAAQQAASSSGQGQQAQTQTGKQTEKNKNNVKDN", "assay": "Binding affinity to wild-type human full length CSNK1A1L (M1 to N337 residues) expressed in bacterial expression system assessed as remaining unbound target protein level at 1000 nM by Kinomescan method relative to control", "in_short": "(§1)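 Single-point competition binding screen across a panel of 468 kinases and mutants, with the inhibitor at 1 μM. Binding is read out as percent of a DMSO control, and targets below 1 percent control were classed as strong binders.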"}, "[2]": {"molecular_target": "Serine/threonine-protein kinase RIO2 (Homo sapiens) (UniProt Q9BVS4)", "sequence (Q9BVS4 whole entry, looked up, the tested form may be a part)": "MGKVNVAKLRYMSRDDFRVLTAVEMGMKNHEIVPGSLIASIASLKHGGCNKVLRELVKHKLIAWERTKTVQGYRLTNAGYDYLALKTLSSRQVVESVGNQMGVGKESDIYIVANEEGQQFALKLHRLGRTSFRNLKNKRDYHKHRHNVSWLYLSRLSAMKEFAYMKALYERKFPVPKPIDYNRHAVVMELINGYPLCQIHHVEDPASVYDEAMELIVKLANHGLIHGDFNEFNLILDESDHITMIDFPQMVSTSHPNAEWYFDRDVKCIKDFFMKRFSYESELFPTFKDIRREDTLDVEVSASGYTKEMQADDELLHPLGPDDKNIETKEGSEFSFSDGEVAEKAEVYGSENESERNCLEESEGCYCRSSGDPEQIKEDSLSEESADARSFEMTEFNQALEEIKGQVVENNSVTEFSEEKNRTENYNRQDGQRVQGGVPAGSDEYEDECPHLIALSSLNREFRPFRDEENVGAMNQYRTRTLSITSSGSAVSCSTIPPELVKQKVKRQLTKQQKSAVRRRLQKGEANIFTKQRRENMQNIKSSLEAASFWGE", "assay": "Binding affinity to wild-type human partial length RIOK2 (M1 to D313 residues) expressed in mammalian expression system assessed as remaining unbound target protein level at 1000 nM by Kinomescan method relative to control"}, "[3]": {"molecular_target": "Death-associated protein kinase 1 (Homo sapiens) (UniProt P53355)", "assay": "Binding affinity to wild-type human partial length DAPK1 (M1 to F296 residues) expressed in bacterial expression system assessed as remaining unbound target protein level at 1000 nM by Kinomescan method relative to control", "in_short": "(§2)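 KINOMEscan competition binding profile across a panel of 468 kinases and mutants, with the inhibitor tested at a single concentration of 1 μM. Binding is reported as percent of control, meaning signal relative to a DMSO control.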"}, "[4]": {"molecular_target": "Protein kinase C delta type (Homo sapiens) (UniProt Q05655)", "sequence (Q05655 whole entry, looked up, the tested form may be a part)": "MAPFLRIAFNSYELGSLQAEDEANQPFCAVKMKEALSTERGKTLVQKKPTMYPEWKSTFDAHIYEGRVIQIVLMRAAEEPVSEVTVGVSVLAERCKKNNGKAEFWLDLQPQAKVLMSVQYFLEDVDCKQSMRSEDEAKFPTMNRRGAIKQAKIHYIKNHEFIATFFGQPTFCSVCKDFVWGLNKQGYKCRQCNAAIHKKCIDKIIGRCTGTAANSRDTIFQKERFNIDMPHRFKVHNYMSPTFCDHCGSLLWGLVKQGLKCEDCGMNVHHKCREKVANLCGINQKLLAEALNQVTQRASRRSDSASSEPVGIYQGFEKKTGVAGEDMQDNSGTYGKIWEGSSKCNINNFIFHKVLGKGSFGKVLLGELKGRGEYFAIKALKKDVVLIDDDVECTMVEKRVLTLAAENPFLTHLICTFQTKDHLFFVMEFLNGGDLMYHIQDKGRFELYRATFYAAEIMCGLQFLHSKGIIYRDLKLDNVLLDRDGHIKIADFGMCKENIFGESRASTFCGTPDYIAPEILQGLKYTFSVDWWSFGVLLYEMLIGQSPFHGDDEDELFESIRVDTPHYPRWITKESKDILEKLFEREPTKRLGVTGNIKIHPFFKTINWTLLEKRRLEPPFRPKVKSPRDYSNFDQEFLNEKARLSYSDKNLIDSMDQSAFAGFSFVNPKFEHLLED", "assay": "Binding affinity to wild-type human partial length PRKCD (Q328 to D676 residues) expressed in bacterial expression system assessed as remaining unbound target protein level at 1000 nM by Kinomescan method relative to control"}, "[5]": {"molecular_target": "Cyclin-dependent kinase 2 (Homo sapiens) (UniProt P24941)", "assay": "Binding affinity to wild-type human full length CDK2 (M1 to L298 residues) expressed in bacterial expression system assessed as remaining unbound target protein level at 1000 nM by Kinomescan method relative to control", "in_short": "as §1"}, "[6]": {"assay": "Half life in Sprague-Dawley rat at 20 mg/kg, po by LC-MS/MS analysis", "assay_type": "ADME, organism-based", "details": "in vivo"}, "[7]": {"molecular_target": "Serine/threonine-protein kinase STK11 (Homo sapiens) (UniProt Q15831)", "sequence (Q15831 whole entry, the tested form may be a part)": "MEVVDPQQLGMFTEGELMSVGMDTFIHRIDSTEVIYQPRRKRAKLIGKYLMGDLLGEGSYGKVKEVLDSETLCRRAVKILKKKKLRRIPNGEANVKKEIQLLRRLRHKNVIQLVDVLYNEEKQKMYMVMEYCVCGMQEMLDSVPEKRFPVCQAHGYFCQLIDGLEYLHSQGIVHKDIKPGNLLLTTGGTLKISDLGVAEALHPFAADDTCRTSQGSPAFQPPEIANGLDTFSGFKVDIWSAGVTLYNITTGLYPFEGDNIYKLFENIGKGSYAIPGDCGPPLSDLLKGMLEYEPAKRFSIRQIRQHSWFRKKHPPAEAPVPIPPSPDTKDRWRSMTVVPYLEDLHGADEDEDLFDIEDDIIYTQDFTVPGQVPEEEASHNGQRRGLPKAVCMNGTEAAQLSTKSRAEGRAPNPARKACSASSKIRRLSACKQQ", "assay": "Binding affinity to wild-type human full length LKB1 (M1 to Q433 residues) expressed in bacterial expression system assessed as remaining unbound target protein level at 1000 nM by Kinomescan method relative to control", "in_short": "as §1"}, "[8]": {"molecular_target": "Serine/threonine-protein kinase RIO1 (Homo sapiens) (UniProt Q9BRS2)", "assay": "Binding affinity to wild-type human full length RIOK1 (M1 to K568 residues) expressed in bacterial expression system assessed as remaining unbound target protein level at 1000 nM by Kinomescan method relative to control", "in_short": "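Profiled in a KINOMEscan binding panel with the inhibitor at a single concentration of 1 μM. Binding to each kinase was read out as percent of control, relative to a DMSO control. Strong binders were defined as those with a percent control value below 1.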"}, "[9]": {"molecular_target": "Cyclin-Y/Cyclin-dependent kinase 16 (Homo sapiens, UniProt Q00536)", "assay": "Inhibition of recombinant GST-tagged inactive state of human CDK16 (108 to end residues)/cyclin Y (2 to end residues)", "assay_type": "protein-complex assay"}, "[10]": {"molecular_target": "cGMP-dependent protein kinase 1 (Homo sapiens) (UniProt Q13976)", "assay": "Binding affinity to wild-type human partial length PRKG1 (L339 to F686 residues) expressed in bacterial expression system assessed as remaining unbound target protein level at 1000 nM by Kinomescan method relative to control"}, "[11]": {"assay": "Oral bioavailability in Sprague-Dawley rat at 20 mg/kg by LC-MS/MS analysis", "assay_type": "ADME, organism-based", "details": "in vivo"}, "[12]": {"molecular_target": "Cyclin-dependent kinase 2 homolog (Plasmodium falciparum (isolate 3D7)) (UniProt P61075)", "sequence (P61075 whole entry, the tested form may be a part)": "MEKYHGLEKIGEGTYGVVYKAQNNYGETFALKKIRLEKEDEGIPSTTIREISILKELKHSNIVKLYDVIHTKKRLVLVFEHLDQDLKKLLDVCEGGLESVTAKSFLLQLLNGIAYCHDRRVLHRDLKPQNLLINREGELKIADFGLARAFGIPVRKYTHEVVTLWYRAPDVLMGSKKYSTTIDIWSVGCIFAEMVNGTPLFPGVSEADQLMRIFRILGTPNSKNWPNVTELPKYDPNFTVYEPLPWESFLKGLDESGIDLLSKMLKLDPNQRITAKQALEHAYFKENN", "assay": "Binding affinity to wild-type Plasmodium falciparum full length PK5 (M1 to N288 residues) expressed in mammalian expression system assessed as remaining unbound target protein level at 1000 nM by Kinomescan method relative to control", "in_short": "as §1"}, "[13]": {"molecular_target": "Dual specificity tyrosine-phosphorylation-regulated kinase 1B (Homo sapiens) (UniProt Q9Y463)", "sequence (Q9Y463 whole entry, looked up, the tested form may be a part)": "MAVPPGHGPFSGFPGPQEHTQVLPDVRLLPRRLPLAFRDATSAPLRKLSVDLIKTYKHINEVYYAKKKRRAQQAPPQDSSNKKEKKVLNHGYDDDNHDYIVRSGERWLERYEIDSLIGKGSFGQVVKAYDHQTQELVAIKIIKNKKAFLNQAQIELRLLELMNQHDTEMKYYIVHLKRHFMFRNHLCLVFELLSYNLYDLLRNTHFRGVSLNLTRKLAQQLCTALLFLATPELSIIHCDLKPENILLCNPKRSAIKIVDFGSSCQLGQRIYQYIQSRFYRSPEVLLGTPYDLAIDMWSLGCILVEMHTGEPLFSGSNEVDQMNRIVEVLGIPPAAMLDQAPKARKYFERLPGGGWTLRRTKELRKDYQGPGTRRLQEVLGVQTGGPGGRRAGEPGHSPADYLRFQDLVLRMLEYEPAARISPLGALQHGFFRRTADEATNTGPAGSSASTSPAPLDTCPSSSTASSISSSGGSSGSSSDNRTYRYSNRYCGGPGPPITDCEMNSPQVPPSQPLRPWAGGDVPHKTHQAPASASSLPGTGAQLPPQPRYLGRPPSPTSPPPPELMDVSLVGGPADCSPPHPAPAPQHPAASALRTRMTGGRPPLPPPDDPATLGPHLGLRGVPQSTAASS", "assay": "Binding affinity to wild-type human full length DYRK1B (M1 to S629 residues) expressed in bacterial expression system assessed as remaining unbound target protein level at 1000 nM by Kinomescan method relative to control", "in_short": "as §2"}, "[14]": {"molecular_target": "Serine/threonine-protein kinase WNK4 (Homo sapiens) (UniProt Q96J92)", "assay": "Binding affinity to wild-type human partial length WNK4 (A31 to D461 residues) expressed in mammalian expression system assessed as remaining unbound target protein level at 1000 nM by Kinomescan method relative to control"}, "[15]": {"molecular_target": "Serine/threonine-protein kinase MARK2 (Homo sapiens) (UniProt Q7KZI7)", "assay": "Binding affinity to wild-type human partial length MARK2 (M1 to R450 residues) expressed in bacterial expression system assessed as remaining unbound target protein level at 1000 nM by Kinomescan method relative to control"}, "[16]": {"molecular_target": "Ribosomal protein S6 kinase alpha-3 (Homo sapiens) (UniProt P51812)", "assay": "Binding affinity to wild-type human partial length N-terminal RSK2 kinase domain 1 (M1 to D394 residues) expressed in mammalian expression system assessed as remaining unbound target protein level at 1000 nM by Kinomescan method relative to control"}, "[17]": {"assay": "Cmax in Sprague-Dawley rat at 20 mg/kg, po by LC-MS/MS analysis", "assay_type": "ADME, organism-based", "design": "dose 20 mg/kg, route oral", "details": "in vivo"}, "[18]": {"molecular_target": "Rhodopsin kinase GRK1 (Homo sapiens) (UniProt Q15835)", "sequence (Q15835 whole entry, the tested form may be a part)": "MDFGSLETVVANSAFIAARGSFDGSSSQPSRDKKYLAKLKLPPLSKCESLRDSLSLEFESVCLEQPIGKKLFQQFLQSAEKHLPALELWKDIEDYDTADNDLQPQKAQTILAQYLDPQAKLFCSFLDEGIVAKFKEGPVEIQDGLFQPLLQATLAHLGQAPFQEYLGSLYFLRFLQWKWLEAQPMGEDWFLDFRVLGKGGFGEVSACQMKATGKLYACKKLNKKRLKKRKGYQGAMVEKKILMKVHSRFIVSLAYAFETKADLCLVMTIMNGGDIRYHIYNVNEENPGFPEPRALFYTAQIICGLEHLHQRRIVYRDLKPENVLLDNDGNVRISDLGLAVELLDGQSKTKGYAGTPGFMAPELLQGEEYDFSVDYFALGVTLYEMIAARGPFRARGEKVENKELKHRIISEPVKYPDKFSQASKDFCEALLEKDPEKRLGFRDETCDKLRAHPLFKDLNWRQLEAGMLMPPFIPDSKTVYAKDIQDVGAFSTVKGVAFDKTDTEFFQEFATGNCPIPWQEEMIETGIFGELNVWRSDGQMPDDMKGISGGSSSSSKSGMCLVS", "assay": "Binding affinity to wild-type human full length GRK1 (M1 to S563 residues) expressed in mammalian expression system assessed as remaining unbound target protein level at 1000 nM by Kinomescan method relative to control", "in_short": "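KINOMEscan competition binding panel run at 1 μM inhibitor; binding reported as percent of DMSO control (remaining target bound versus vehicle).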"}, "[19]": {"molecular_target": "Serine/threonine-protein kinase N2 (Homo sapiens) (UniProt Q16513)", "sequence (Q16513 whole entry, looked up, the tested form may be a part)": "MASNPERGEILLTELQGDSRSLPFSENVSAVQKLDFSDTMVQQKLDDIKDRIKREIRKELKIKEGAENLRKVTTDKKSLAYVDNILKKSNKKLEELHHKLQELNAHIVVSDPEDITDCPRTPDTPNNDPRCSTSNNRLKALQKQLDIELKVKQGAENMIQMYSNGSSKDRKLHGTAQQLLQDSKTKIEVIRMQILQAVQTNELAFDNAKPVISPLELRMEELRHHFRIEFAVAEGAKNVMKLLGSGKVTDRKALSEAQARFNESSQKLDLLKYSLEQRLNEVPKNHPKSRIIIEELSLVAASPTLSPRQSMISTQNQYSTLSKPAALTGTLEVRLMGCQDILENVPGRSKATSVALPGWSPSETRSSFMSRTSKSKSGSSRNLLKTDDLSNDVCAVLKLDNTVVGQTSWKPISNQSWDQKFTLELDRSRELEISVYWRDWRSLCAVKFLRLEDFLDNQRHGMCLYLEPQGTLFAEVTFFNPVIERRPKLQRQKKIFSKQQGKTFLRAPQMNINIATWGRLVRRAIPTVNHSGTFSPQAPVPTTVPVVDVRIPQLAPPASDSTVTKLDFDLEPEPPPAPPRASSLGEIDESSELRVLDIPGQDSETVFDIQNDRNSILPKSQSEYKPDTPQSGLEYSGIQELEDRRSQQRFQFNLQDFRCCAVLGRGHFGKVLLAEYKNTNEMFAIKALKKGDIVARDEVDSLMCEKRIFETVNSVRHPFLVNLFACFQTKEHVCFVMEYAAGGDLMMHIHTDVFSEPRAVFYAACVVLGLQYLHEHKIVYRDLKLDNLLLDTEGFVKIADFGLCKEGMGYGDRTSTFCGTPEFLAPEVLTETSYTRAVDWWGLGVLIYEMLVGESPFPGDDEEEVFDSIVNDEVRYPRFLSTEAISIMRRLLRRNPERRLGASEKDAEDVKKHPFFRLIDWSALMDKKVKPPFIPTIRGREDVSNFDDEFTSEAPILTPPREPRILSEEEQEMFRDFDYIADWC", "assay": "Binding affinity to wild-type human partial length PKN2 (E634 to C984 residues) expressed in bacterial expression system assessed as remaining unbound target protein level at 1000 nM by Kinomescan method relative to control"}, "[20]": {"tested_on": "Epidermal growth factor receptor (Homo sapiens), P00533 [L858R,T790M]", "assay": "Binding affinity to human partial length EGFR L858R/T790M double mutant (R669 to V1011 residues) expressed in mammalian expression system assessed as remaining unbound target protein level at 1000 nM by Kinomescan method relative to control", "in_short": "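KINOMEscan competition-binding profiling across the panel of 468 kinases and mutants, with inhibitor tested at 1 μM. Binding is expressed as percent of control, with DMSO as the reference control.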"}, "[21]": {"molecular_target": "Rhodopsin kinase GRK7 (Homo sapiens) (UniProt Q8WTQ7)", "sequence (Q8WTQ7 whole entry, the tested form may be a part)": "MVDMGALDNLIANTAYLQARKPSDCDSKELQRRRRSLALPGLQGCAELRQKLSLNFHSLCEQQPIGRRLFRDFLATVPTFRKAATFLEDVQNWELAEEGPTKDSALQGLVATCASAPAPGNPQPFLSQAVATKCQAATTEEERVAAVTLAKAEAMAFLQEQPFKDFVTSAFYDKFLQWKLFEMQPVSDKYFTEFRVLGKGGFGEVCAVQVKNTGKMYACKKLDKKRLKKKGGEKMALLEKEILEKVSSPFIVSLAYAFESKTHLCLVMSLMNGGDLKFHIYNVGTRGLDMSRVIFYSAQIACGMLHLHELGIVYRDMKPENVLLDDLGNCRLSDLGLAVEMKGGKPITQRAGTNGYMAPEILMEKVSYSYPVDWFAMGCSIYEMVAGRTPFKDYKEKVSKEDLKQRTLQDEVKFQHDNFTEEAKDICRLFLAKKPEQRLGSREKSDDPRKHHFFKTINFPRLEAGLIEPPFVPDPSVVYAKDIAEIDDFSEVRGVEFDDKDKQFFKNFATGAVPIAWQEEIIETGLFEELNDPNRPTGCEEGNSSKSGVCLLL", "assay": "Binding affinity to wild-type human full length GRK7 (M1 to L553 residues) expressed in mammalian expression system assessed as remaining unbound target protein level at 1000 nM by Kinomescan method relative to control", "in_short": "as §1"}, "[22]": {"molecular_target": "Non-receptor tyrosine-protein kinase TYK2 (Homo sapiens) (UniProt P29597)", "assay": "Binding affinity to wild-type human partial length TYK2 JH1 catalytic domain (V877 to C1187 residues) expressed in mammalian expression system assessed as remaining unbound target protein level at 1000 nM by Kinomescan method relative to control"}}}
{"smiles": "COCCN[C@H]1CC[C@H](Nc2cc(-c3csc(NCC4(C#N)CCOCC4)n3)c(Cl)cn2)CC1", "values": [{"measurement": "Activity", "setting": "[1]", "value": 96, "unit": "%"}, {"measurement": "Activity", "setting": "[2]", "value": 80, "unit": "%"}, {"measurement": "Activity", "setting": "[3]", "value": 80, "unit": "%"}, {"measurement": "Activity", "setting": "[4]", "value": 91, "unit": "%"}, {"measurement": "Activity", "setting": "[5]", "value": 100, "unit": "%"}, {"measurement": "half-life", "setting": "[6]", "value": 3.37, "unit": "h"}, {"measurement": "Activity", "setting": "[7]", "value": 100, "unit": "%"}, {"measurement": "Activity", "setting": "[8]", "value": 79, "unit": "%"}, {"measurement": "IC50", "setting": "[9]", "value": 292, "unit": "nM"}, {"measurement": "Activity", "setting": "[10]", "value": 100, "unit": "%"}, {"measurement": "bioavailability", "setting": "[11]", "value": 45.1, "unit": "%"}, {"measurement": "Activity", "setting": "[12]", "value": 100, "unit": "%"}, {"measurement": "Activity", "setting": "[13]", "value": 0.35, "unit": "%"}, {"measurement": "Activity", "setting": "[14]", "value": 100, "unit": "%"}, {"measurement": "Activity", "setting": "[15]", "value": 100, "unit": "%"}, {"measurement": "Activity", "setting": "[16]", "value": 100, "unit": "%"}, {"measurement": "Cmax", "setting": "[17]", "value": 329, "unit": "ng/mL"}, {"measurement": "Activity", "setting": "[18]", "value": 84, "unit": "%"}, {"measurement": "Activity", "setting": "[19]", "value": 100, "unit": "%"}, {"measurement": "Activity", "setting": "[20]", "value": 100, "unit": "%"}, {"measurement": "Activity", "setting": "[21]", "value": 100, "unit": "%"}, {"measurement": "Activity", "setting": "[22]", "value": 90, "unit": "%"}]}
